Rows were chosen to be rich in hits. Some 2.9% of all compounds tested hit in one or more screens of this group.
CendR NRP1 mod = alters CendR peptide binding to human NRP-1; inhibition, % at 25 µM; 360,000 tested, 0.85% active; O14786; FAM-RPARPAR peptide binding to NRP-1, fluorescence polarization; AID 602438;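 active = inhibition or corrected inhibition above about 18%, plus a signal ratio from 0.5 to 1.5, limit read from the data, passing the limit was not always enough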
Tn7 DDE FP = disrupts Tn7 cyclic peptide binding to fibrin D-Dimer-E complex; P02675; FP displacement of FITC-Tn7 peptide from fibrin DD(E); 0% = median of compound wells per plate; inhibition, % at 8.3 µM; 370,000 tested, 0.13% active; AID 720508;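 active = inhibition above the mean of compounds falling within the control limits plus 3 SD of them, cut at about 14% in these data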;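 also: 0% = plate median of compound wells and 100% = 10 µM Aha-Tn7 peptide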
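assay system = human clot-derived fibrin DD(E) complex | quantity = Fibrin-DD(E) at 2 µM final | timing = 10 min preincubation, 3 h with tracer, room temperature | signal = fluorescence polarization | measure = percent inhibition | benchmarks = high control wells with 10 µM unlabelled Aha-Tn7 peptide (full inhibition) | replicates = singlicate testing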
Tn6 DDE FP = DD(E)-Tn6 binding inhibition, primary FP screen. P02675. Fibrin DD(E) TRITC-Tn6 fluorescence polarization displacement. inhibition, % at 8.3 µM. 370,000 tested, 0.21% active;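 active = inhibition above a per-campaign cutoff: mean of compounds within control limits plus 3 SD, cut at about 15% in these data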;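 also: 0% = median of all compound wells on the plate and 100% = blocking peptide control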
CRFR2-BP antag = antagonists of CRF-binding protein/CRF-R2 receptor complex; 350,000 tested, 0.59% active; HEK293 CRF-R2/CRF-BP, CRF-induced calcium fluorescence; inhibition, % at 11.8 µM;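 active = inhibition of the ligand-induced calcium signal above about 50% at the single tested concentration, limit read from the data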
CRFBP-R2 agonist = agonists of human CRF-binding protein/CRF-R2 receptor complex. HEK293 CRF-R2/CRF-BP, calcium dye fluorescence (FLIPR); percent of saturating CRF peptide response. activation, % at 13.2 µM. 350,000 tested, 0.46% active;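 active = activation of at least 50%, plus an integration ratio under a set limit after plate pattern correction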;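 also: plate controls were neutral control wells without compound for no effect and CRF at EC100 for full effect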
KLK7 zymogen act = activates the human kallikrein-7 zymogen | P49862 | activation, % at 7 µM | 370,000 tested, 0.9% active | purified proKLK7, EDANS-DABCYL substrate fluorescence; 100% is mature enzyme control, 0% vehicle;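 active = activation above the mean of all tested compounds plus 3 SD, computed per campaign excluding outliers beyond control limits, cut at about 13% in these data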
Target sequence (P49862 whole entry, looked up): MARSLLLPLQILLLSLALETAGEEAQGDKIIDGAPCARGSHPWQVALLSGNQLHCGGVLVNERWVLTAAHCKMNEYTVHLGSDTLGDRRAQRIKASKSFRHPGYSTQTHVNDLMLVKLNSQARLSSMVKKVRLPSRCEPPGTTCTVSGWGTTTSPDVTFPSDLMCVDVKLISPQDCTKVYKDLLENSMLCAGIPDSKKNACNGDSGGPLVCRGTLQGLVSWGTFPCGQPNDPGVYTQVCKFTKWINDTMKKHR
The depositor's hits bear a star; . = no result given.

SMILES	CendR NRP1 mod	Tn7 DDE FP	Tn6 DDE FP	CRFR2-BP antag	CRFBP-R2 agonist	KLK7 zymogen act
O=C(CC1(O)C(=O)Nc2cc(Cl)cc(Cl)c21)c1ccccc1O (stereo not drawn)	43*	4	-1	-17	3	-1
CCCN1C(=O)/C(=C/C=C2\N(CC)c3ccccc3C2(C)C)SC1=S	124	-1	-6	-212	169*	0
CC1(C)Oc2ccc(C(=O)NC3CCCC3)cc2NC1=O	.	4	-1	.	.	-1
CCOC(=O)N1C2=NC(C(=O)OC)=C(C(=O)OC)[C@@H]3N(C)c4ccc(OC)cc4[C@]23C[C@H]1C(=O)OC	25*	7	5	1	-1	0
Cc1ccc(NC(=O)[C@@H]2CC(=O)O[C@@H]2c2ccccc2)cc1C	.	2	6	.	.	0
CCN(CC)C(=O)CSc1ncnc2c1nnn2-c1ccc(OC)cc1	-8	.	.	84*	1	.
CCC(c1nnnn1C1CCCC1)N1CCN(Cc2ccccc2)CC1 (stereo not drawn)	11	-7	-6	103*	-1	0
COC(=O)[C@]12C[C@H](CC(=O)NCC34CC5CC(CC(C5)C3)C4)C(=O)N(Cc3ccc4c(c3)OCO4)C1=C[C@H](C(C)(C)C)O[C@@H]2C	.	-3	3	.	.	1
CCNC(=O)C1CCCN(C(=O)c2cccs2)CC1 (stereo not drawn)	4	-2	2	.	.	0
CC(C)c1ccc(C(=O)N2CCCC(c3cc(C(=O)Nc4ccc5c(c4)OCO5)no3)C2)cc1 (stereo not drawn)	22*	-6	0	.	.	0
O=C(OCc1cn(Cc2ccc(Cl)cc2)nn1)N1CCOCC1	.	-2	3	.	.	1
NC(=O)C1CCN(c2nc(-c3ccccc3N)cs2)CC1	24*	-5	-4	-1	0	0
N#C/C(=N\Nc1cccc(Cl)c1)C(=O)c1ccccc1	-6	-1	6	47	58*	-1
N#CCCN(C(=O)Nc1ccc(Cl)cc1)c1ccccc1	-3	-1	-9	-13	2	0
O=C(COC(=O)c1ccncc1)Nc1cc(Cl)ccc1Cl	4	7	6	52*	-4	0
COc1ccc(CNC(=S)Nc2cccc(C)c2C)cc1	17	0	-2	52*	-1	0
Cc1nn(Cc2ccccc2)c(Cl)c1C(=O)OCc1nnc(-c2ccc(Cl)cc2)o1	38*	0	-1	-17	5	0
Cn1c(SCC(=O)N2CCCc3ccccc32)nc2cccnc21	2	-1	-2	56*	-4	0
COc1cc(/C=C2/C(=O)NN(c3cccc(C)c3)C2=O)ccc1OC(=O)c1ccco1	-34	-5	3	-234	54*	1
C/C=C/c1ccccc1OCCCN1CCC(C(O)(c2ccccc2)c2ccccc2)CC1	.	-4	5	.	.	0
CCn1c(SCc2nc3ccccc3s2)nnc1-c1cccs1	-37	4	4	-8	2	0
Cc1ccn(C(=O)c2cc3c(C)nn(-c4ccccc4)c3s2)n1	28*	.	.	0	2	.
C[C@H]1[C@@H](OC(=O)Nc2cccc(Cl)c2)CC[C@@]23CCCN2C(=O)CCC[C@@H]13	.	8	7	.	.	.
Cc1ccc(CN2CCN(C3CCOCC3)CC2CCO)cc1 (stereo not drawn)	-16	10	1	80*	1	0
Cc1ccc(Cn2c(SCC(=O)NCC3CCCO3)nc3ccsc3c2=O)cc1 (stereo not drawn)	9	3	-1	54*	2	1
COCCN1Cc2cc(C(=O)OC)c3c(c2C1=O)c1cc(F)ccc1n3S(=O)(=O)c1ccc(C)cc1	.	3	0	.	.	0
O=C1/C(=N\S(=O)(=O)c2cccs2)C([n+]2cccc(Cc3ccccc3)c2)=C([O-])c2ccccc21	133	.	.	-62	62*	.
COc1ccccc1C(=O)NN(C)C1=NS(=O)(=O)c2ccccc21	20*	-6	6	-4	-2	0
